# ChEMBL document CHEMBL5230178, “6-Bromoindirubin-3'-oxime derivatives are highly active colistin adjuvants against Klebsiella pneumoniae” (RSC Med Chem, 2023)
# Active and inactive are the calls of the source. The rule behind the calls is not given here.
# Legend:
# Klebsiella pneumoniae [1] = assay: Potentiation of colistin-induced antibacterial activity against colistin resistant Klebsiella pneumoniae B9 assessed as colistin MIC at 5 uM incubated for 16 hrs by broth microdilution method; format: functional
# Summary of the method: (§1)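 Bacteria grown 6 h in CAMHB, diluted to 5×10^5 CFU/mL. Fixed adjuvant concentration added from DMSO stock; an undosed aliquot gives the colistin MIC alone. Colistin serially two-fold diluted in the compound-dosed suspension. MIC taken at 90% growth inhibition versus untreated wells. Fold change is colistin MIC alone over MIC with adjuvant. Duplicate, repeated at least twice.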
# Klebsiella pneumoniae [2] = assay: Potentiation of colistin-induced antibacterial activity against colistin-resistant Klebsiella pneumoniae B9 assessed as fold change in colistin MIC at 5 uM incubated for 16 hrs by broth microdilution method; format: functional; summary of the method: as §1
# Klebsiella pneumoniae [3] = assay: Antibacterial activity against Klebsiella pneumoniae B9 assessed as inhibition of bacterial growth incubated for 16 hrs by broth microdilution method; format: functional
# Summary of the method: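 Broth microdilution in CAMHB. Six-hour culture diluted to 5×10^5 CFU/mL, compound added from DMSO stock, two-fold serial dilution. MIC is the lowest concentration giving 90% growth inhibition versus untreated wells. Run in duplicate, repeated at least twice.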
# Klebsiella pneumoniae [4] = assay: Potentiation of colistin-induced antibacterial activity against colistin resistant Klebsiella pneumoniae F9 assessed as colistin MIC at 5 uM incubated for 16 hrs by broth microdilution method; format: functional; summary of the method: as §1
# Acinetobacter baumannii [5] = assay: Potentiation of colistin-induced antimicrobial activity against colistin resistant Acinetobacter baumannii 3941 assessed as assessed as colistin MIC at 5 uM incubated for 16 hrs by broth microdilution method; format: functional; summary of the method: as §1
# Klebsiella pneumoniae [6] = assay: Potentiation of colistin-induced antibacterial activity against colistin-resistant Klebsiella pneumoniae B9 assessed as colistin MIC at 1 uM incubated for 16 hrs by broth microdilution method; format: functional; summary of the method: as §1
# Acinetobacter baumannii [7] = assay: Antimicrobial activity against colistin resistant Acinetobacter baumannii 3941 assessed as inhibition of microbial growth incubated for 16 hrs by broth microdilution method; format: functional, organism-based
# Summary of the method: (§2)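 Bacteria grown 6 h in cation-adjusted Mueller Hinton broth (CAMHB), subcultured to 5×10^5 CFU/mL. Compound added from DMSO stock and serially two-fold diluted in the culture. Incubated stationary at 37 °C for 16 h. MIC taken as the lowest concentration giving 90% growth inhibition versus untreated wells. Duplicate, repeated at least twice.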
# Klebsiella pneumoniae [8] = assay: Potentiation of colistin-induced antibacterial activity against colistin resistant Klebsiella pneumoniae F2210291 harbouring mcr-1 gene assessed as colistin MIC at 5 uM incubated for 16 hrs by broth microdilution method; format: functional; summary of the method: as §1
# Klebsiella pneumoniae [9] = assay: Potentiation of colistin-induced antibacterial activity against colistin resistant Klebsiella pneumoniae I2 assessed as colistin MIC at 5 uM incubated for 16 hrs by broth microdilution method; format: functional; summary of the method: as §1
# Klebsiella pneumoniae [10] = assay: Potentiation of colistin-induced antibacterial activity against colistin-resistant Klebsiella pneumoniae B9 assessed as fold change in colistin MIC at 3 uM incubated for 16 hrs by broth microdilution method; format: functional; summary of the method: as §1
# Pseudomonas aeruginosa [11] = assay: Potentiation of colistin-induced antimicrobial activity against colistin-resistant Pseudomonas aeruginosa TRPA 162 assessed as colistin MIC at 5 uM incubated for 16 hrs by broth microdilution method; format: functional; summary of the method: as §1
# Klebsiella pneumoniae [12] = assay: Potentiation of colistin-induced antibacterial activity against colistin-resistant Klebsiella pneumoniae B9 assessed as colistin MIC at 3 uM incubated for 16 hrs by broth microdilution method; format: functional; summary of the method: as §1
# Escherichia coli [13] = assay: Antimicrobial activity against colistin resistant Escherichia coli 25922 harbouring mcr-1 gene assessed as inhibition of microbial growth incubated for 16 hrs by broth microdilution method; format: functional, organism-based; summary of the method: as §2
# Klebsiella pneumoniae [14] = assay: Potentiation of colistin-induced antibacterial activity against colistin resistant Klebsiella pneumoniae C3 assessed as colistin MIC at 5 uM incubated for 16 hrs by broth microdilution method; format: functional; summary of the method: as §1
# Escherichia coli [15] = assay: Potentiation of colistin-induced antimicrobial activity against colistin resistant Escherichia coli 25922 harbouring mcr-1 gene assessed as colistin MIC at 5 uM incubated for 16 hrs by broth microdilution method; format: functional; summary of the method: as §1
# Pseudomonas aeruginosa [16] = assay: Antimicrobial activity against colistin resistant Pseudomonas aeruginosa TRPA 162 assessed as inhibition of microbial growth incubated for 16 hrs by broth microdilution method; format: functional, organism-based; summary of the method: as §2
# Klebsiella pneumoniae [17] = assay: Potentiation of colistin-induced antibacterial activity against colistin-resistant Klebsiella pneumoniae B9 assessed as fold change in colistin MIC at 1 uM incubated for 16 hrs by broth microdilution method; format: functional; summary of the method: as §1
structure (smiles),measurement,setting,value
Cc1ccc2c(c1)C(=N\O)/C(=C1/C(=O)Nc3cc(Br)ccc31)N2,MIC,Klebsiella pneumoniae [1],> 16 µg/mL
Cc1cccc2c1NC(=C1\C(=O)Nc3cc(Br)ccc31)/C2=N/O,MIC,Klebsiella pneumoniae [1],4 µg/mL
same,fold change (FC),Klebsiella pneumoniae [2],128
same,MIC,Klebsiella pneumoniae [3],> 200 µM
O=C1Nc2cc(C(F)(F)F)ccc2/C1=C1/Nc2ccccc2/C1=N\O,MIC,Klebsiella pneumoniae [1],8 µg/mL
same,fold change (FC),Klebsiella pneumoniae [2],64
same,MIC,Klebsiella pneumoniae [3],> 200 µM
O=C1Nc2ccc(Cl)cc2/C1=C1/Nc2ccccc2/C1=N\O,MIC,Klebsiella pneumoniae [1],> 16 µg/mL
same,MIC,Klebsiella pneumoniae [3],> 200 µM
O=C1Nc2cc(Br)ccc2/C1=C1/Nc2c(F)cccc2/C1=N\O,MIC,Klebsiella pneumoniae [1],2 µg/mL
same,MIC,Klebsiella pneumoniae [4],4 µg/mL
same,MIC,Acinetobacter baumannii [5],> 16 µg/mL
same,MIC,Klebsiella pneumoniae [6],> 64 µg/mL
same,Activity,Acinetobacter baumannii [7],inactive
same,fold change (FC),Klebsiella pneumoniae [2],256
same,MIC,Klebsiella pneumoniae [8],2 µg/mL
same,MIC,Klebsiella pneumoniae [9],4 µg/mL
same,fold change (FC),Klebsiella pneumoniae [10],256
same,MIC,Pseudomonas aeruginosa [11],> 16 µg/mL
same,MIC,Klebsiella pneumoniae [12],2 µg/mL
same,Activity,Escherichia coli [13],inactive
same,MIC,Klebsiella pneumoniae [14],4 µg/mL
same,MIC,Escherichia coli [15],2 µg/mL
same,MIC,Klebsiella pneumoniae [3],> 200 µM
same,Activity,Pseudomonas aeruginosa [16],inactive
O=C1Nc2c(Cl)cccc2/C1=C1/Nc2ccccc2/C1=N\O,MIC,Klebsiella pneumoniae [1],> 16 µg/mL
same,MIC,Klebsiella pneumoniae [3],> 200 µM
O=C1Nc2cc(F)ccc2/C1=C1/Nc2ccccc2/C1=N\O,MIC,Klebsiella pneumoniae [1],> 16 µg/mL
same,MIC,Klebsiella pneumoniae [3],> 200 µM
O=C1Nc2ccccc2/C1=C1/Nc2ccccc2/C1=N\O,MIC,Klebsiella pneumoniae [1],> 16 µg/mL
same,MIC,Klebsiella pneumoniae [3],> 200 µM
COc1ccc2c(c1)NC(=O)/C2=C1\Nc2ccccc2\C1=N/O,MIC,Klebsiella pneumoniae [1],> 16 µg/mL
same,MIC,Klebsiella pneumoniae [3],> 200 µM
O=C1Nc2cc(Br)ccc2/C1=C1/Nc2ccc(Br)cc2/C1=N\O,MIC,Klebsiella pneumoniae [1],4 µg/mL
same,fold change (FC),Klebsiella pneumoniae [2],128
same,MIC,Klebsiella pneumoniae [3],> 200 µM
O=C1Nc2cc(Br)ccc2/C1=C1/Nc2cc(F)c(F)cc2/C1=N\O,MIC,Klebsiella pneumoniae [1],1 µg/mL
same,MIC,Klebsiella pneumoniae [6],> 64 µg/mL
same,fold change (FC),Klebsiella pneumoniae [2],512
same,fold change (FC),Klebsiella pneumoniae [10],128
same,MIC,Klebsiella pneumoniae [12],4 µg/mL
same,MIC,Klebsiella pneumoniae [3],> 200 µM
O=C1Nc2cc(Br)ccc2/C1=C1/Nc2c(Br)cccc2/C1=N\O,MIC,Klebsiella pneumoniae [1],1 µg/mL
same,MIC,Klebsiella pneumoniae [4],4 µg/mL
same,MIC,Acinetobacter baumannii [5],> 16 µg/mL
same,MIC,Klebsiella pneumoniae [6],32 µg/mL
same,Activity,Acinetobacter baumannii [7],inactive
same,fold change (FC),Klebsiella pneumoniae [2],512
same,MIC,Klebsiella pneumoniae [8],2 µg/mL
same,MIC,Klebsiella pneumoniae [9],4 µg/mL
same,fold change (FC),Klebsiella pneumoniae [10],256
same,MIC,Pseudomonas aeruginosa [11],> 16 µg/mL
same,fold change (FC),Klebsiella pneumoniae [17],16
same,MIC,Klebsiella pneumoniae [12],2 µg/mL
same,Activity,Escherichia coli [13],inactive
same,MIC,Klebsiella pneumoniae [14],4 µg/mL
same,MIC,Escherichia coli [15],1 µg/mL
same,MIC,Klebsiella pneumoniae [3],> 200 µM
same,Activity,Pseudomonas aeruginosa [16],inactive
O=C1Nc2cc(Br)ccc2/C1=C1/Nc2cc(F)ccc2/C1=N\O,MIC,Klebsiella pneumoniae [1],> 16 µg/mL
same,MIC,Klebsiella pneumoniae [3],> 200 µM
O=C1Nc2cc(Br)ccc2/C1=C1/Nc2c(Cl)cccc2/C1=N\O,MIC,Klebsiella pneumoniae [1],1 µg/mL
same,MIC,Klebsiella pneumoniae [4],4 µg/mL
same,MIC,Acinetobacter baumannii [5],> 16 µg/mL
same,MIC,Klebsiella pneumoniae [6],32 µg/mL
same,Activity,Acinetobacter baumannii [7],inactive
same,fold change (FC),Klebsiella pneumoniae [2],512
same,MIC,Klebsiella pneumoniae [8],2 µg/mL
same,MIC,Klebsiella pneumoniae [9],4 µg/mL
same,fold change (FC),Klebsiella pneumoniae [10],256
same,MIC,Pseudomonas aeruginosa [11],> 16 µg/mL
same,fold change (FC),Klebsiella pneumoniae [17],16
same,MIC,Klebsiella pneumoniae [12],2 µg/mL
same,Activity,Escherichia coli [13],inactive
same,MIC,Klebsiella pneumoniae [14],4 µg/mL
same,MIC,Escherichia coli [15],2 µg/mL
same,MIC,Klebsiella pneumoniae [3],> 200 µM
same,Activity,Pseudomonas aeruginosa [16],inactive
Cc1ccc2c(c1)NC(=O)/C2=C1\Nc2ccccc2\C1=N/O,MIC,Klebsiella pneumoniae [1],> 16 µg/mL
same,MIC,Klebsiella pneumoniae [3],> 200 µM
